Results from different studies.
Target: Mitogen-activated protein kinase kinase kinase kinase 2 (MAP4K2, Homo sapiens, UniProt Q12851)
Sequence (Q12851 1-820, as in one of the studies): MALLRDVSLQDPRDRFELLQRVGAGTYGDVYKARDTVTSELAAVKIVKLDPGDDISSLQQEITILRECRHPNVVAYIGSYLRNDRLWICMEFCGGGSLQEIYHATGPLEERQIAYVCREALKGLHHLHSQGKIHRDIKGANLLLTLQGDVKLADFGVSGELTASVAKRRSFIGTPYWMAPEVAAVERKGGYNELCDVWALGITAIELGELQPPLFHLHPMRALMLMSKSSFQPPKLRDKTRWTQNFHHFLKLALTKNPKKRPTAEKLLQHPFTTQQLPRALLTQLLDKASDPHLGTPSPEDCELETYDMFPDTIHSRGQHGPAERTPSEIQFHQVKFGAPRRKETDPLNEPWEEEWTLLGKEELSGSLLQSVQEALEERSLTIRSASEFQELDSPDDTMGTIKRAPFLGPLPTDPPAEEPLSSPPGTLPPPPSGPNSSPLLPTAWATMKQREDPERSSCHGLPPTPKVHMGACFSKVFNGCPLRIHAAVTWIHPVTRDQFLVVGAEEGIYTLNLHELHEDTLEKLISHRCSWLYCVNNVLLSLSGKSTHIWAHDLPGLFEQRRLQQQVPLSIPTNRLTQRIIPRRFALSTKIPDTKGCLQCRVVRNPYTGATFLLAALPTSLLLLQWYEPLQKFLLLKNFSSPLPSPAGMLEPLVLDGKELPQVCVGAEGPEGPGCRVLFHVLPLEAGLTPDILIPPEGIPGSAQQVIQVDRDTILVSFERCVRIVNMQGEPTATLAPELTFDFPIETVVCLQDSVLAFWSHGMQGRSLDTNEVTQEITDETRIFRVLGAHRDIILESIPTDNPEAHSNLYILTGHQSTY

| Structure (SMILES) | assay | conditions | endpoint | value |
| --- | --- | --- | --- | --- |
| Cc1nc(N2CC[C@@H](O)C2)ncc1-c1cc(C(F)(F)F)cc2[nH]ncc12 | binding, competition with immobilised ligand | 1 µM | remaining binding | 76% |
| CCN(CC)CCNC(=O)c1c(C)[nH]c(/C=C2\C(=O)Nc3ccc(F)cc32)c1C | enzyme activity, inhibitor | 0.3 µM | inhibition | 45% |
| C[C@@H](c1cccc(C#N)c1)n1cc(Cl)cc(C(N)=O)c1=N | cell-free assay, competition with immobilised ligand | 1 µM | remaining binding | 90% |
| Nc1ncnc2occ(-c3ccc(NC(=O)Nc4cc(C(F)(F)F)ccc4F)cc3)c12 | cell-free assay, inhibitor | 20 µM | remaining signal | 0% |
| CC/C(=N\NC(=O)NCc1cccc(O)c1)c1ccc(O)c(C)c1O | enzyme activity, inhibitor | 0.1 µM | inhibition | 1.4% |
| FC(F)(F)Oc1cccc(-c2cnc3ccc(-c4ccncc4)nn23)c1 | enzyme activity, inhibitor, radiometric | 1 µM | activity vs control | 37% |
| CCc1ccccc1C(=O)Nc1n[nH]c2c(C)c(F)c(C3C(C#N)=C(C)N(C)C(C)=C3C#N)cc12 | cell-free assay, competition with immobilised ligand | 1 µM | remaining binding | 100% |
| COc1cc2ncnc(Nc3ccc(Oc4ccccc4)c(C)c3C)c2cc1OC | enzyme activity, inhibitor | 1 µM | inhibition | 0% |
| Cc1sc(C(=O)NC2COC2)cc1-n1cc(NC(=O)Nc2c(F)cccc2Cl)cn1 | enzyme activity, inhibitor | 10 µM | remaining activity | 90.2% |
| COc1cc(Cl)c(C(=O)N[C@@H](CN[C@H]2CC[C@@H](N)CC2)Cc2ccc(C#N)cc2)cc1-c1ccc(CN[C@H](C)c2ccc(C)cc2)o1 | enzyme activity, inhibitor | 1 µM | remaining activity | 94% |
| Cc1ccc(C(=O)Nc2ccc(CN3CCN(C)CC3)c(C(F)(F)F)c2)cc1C#Cc1cnc2cccnn12 | enzyme activity, inhibitor | 23.5 nM | remaining activity | 4.9% |
| CC(C)(O)c1cncc(-c2nc3ccc(F)cc3n2C2CC2)c1 | cell-free assay, competition with immobilised ligand | 1 µM | remaining binding | 98% |
| Cc1cc(NC(=O)c2cccc3cc(-c4cccc5[nH]nc(N)c45)ccc23)ccc1F | enzyme activity, inhibitor | 0.1 µM | activity vs control | 88% |
| CSc1cccnc1N1CCN(Cc2nc3ccccc3[nH]2)CC1 | cell-free assay, competition with immobilised ligand | 1 µM | remaining binding | 100% |
| O=C1Nc2ccc(Cl)cc2C1=Cc1cc(Cl)c(O)c(Cl)c1 | cell-free assay | 0.5 µM | remaining signal | 62.6% |
| CN1CCN(C(=O)c2ccc3cc(CCNc4ccnc5ccc(C#N)cc45)ccc3c2)CC1 | binding, competition with immobilised ligand | 2 µM | inhibition | > 35% |
| C[C@H](c1ccnc(Nc2nc3ccc(-c4cc(N(C)C)ncn4)cc3[nH]2)c1)N1CCN(C(=O)CC(F)(F)F)CC1 | cell-free assay, competition with immobilised ligand | 0.1 µM | remaining binding | 100% |
| COc1cc2ncnc(Nc3ccc(F)c(Cl)c3)c2cc1OCCCN1CCOCC1 | cell-free assay | 0.5 µM | remaining signal | 104% |
| Cc1ccc(NC(=O)c2ccc(C)c(C(F)(F)F)c2)cc1C#Cc1nn(C2CCC(O)CC2)c2ncnc(N)c12 (centres unmarked) | cell-free assay | 10 µM | remaining signal | 49% |
| CC(C)(C)c1nc(-c2cccc(NS(=O)(=O)c3c(F)cccc3F)c2F)c(-c2ccnc(N)n2)s1 | enzyme activity, inhibitor, radiometric | 1 µM | remaining activity | 115% |
| CNC(=O)c1cc(Oc2ccc(NC(=O)Nc3ccc(Cl)c(C(F)(F)F)c3)cc2)ccn1 | enzyme activity, inhibitor | 0.3 µM | inhibition | 5% |
| Cc1c(NC(=O)c2cc(C(N)=O)nc3cc(F)ccc23)c(C(F)(F)F)nn1Cc1ccc(C#N)cc1 | cell-free assay, competition with immobilised ligand | 1 µM | remaining binding | 88% |
| CN1CC(Oc2cnc(C#N)cc2-c2ccn3nc(NC(=O)C4CC4)cc3c2)C1 | enzyme activity, inhibitor | 1 µM | inhibition | 2% |
| Cn1c(=O)n(-c2ccc(C(C)(C)C#N)cc2)c2c3cc(-c4cnc5ccccc5c4)ccc3ncc21 | enzyme activity, inhibitor | 10 µM | remaining activity | 12% |
| COc1cc(Nc2cnc(C#N)c(O[C@H](C)CN(C)C)n2)ncc1-c1cnn(C)c1 | enzyme activity, inhibitor, radiometric | 10 µM | remaining activity | 56% |
| Cc1ccc(Nc2nccc(N(C)c3ccc4c(C)n(C)nc4c3)n2)cc1S(N)(=O)=O | enzyme activity, inhibitor | 10 µM | inhibition | 83% |
